High-throughput results as filed in PubChem.
LEDGF integ inh – blockers of LEDGF/p75-dependent integrase strand transfer – biochemical, TR-FRET, high throughput, primary screen | HIV-1 integrase (with human LEDGF/p75) | TR-FRET IN-LEDGF/p75 DNA integration, Eu/Cy5 | inhibition, % at 3.7 µM | actives 0.64% (n = 370,000) | AID 743269, 2014;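 active means inhibition above the screen-wide mean plus 3 SD, cut at about 13% in these data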;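 further: signal is the Cy5 over europium emission ratio at 671 and 618 nm; 0% = plate median of compound wells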
TDP2 absorb – human TDP2 enzyme inhibitors, primary screen, biochemical, epi absorbance, recombinant enzyme; Tyrosyl-DNA phosphodiesterase 2 (Homo sapiens), O95551; T5PNP hydrolysis, p-nitrophenol absorbance 415 nm; inhibition, % at 12.8 µM; actives 0.34% (n = 370,000); AID 720702, 2013;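 active means inhibition above the mean of all tested compounds plus 3 SD, set per campaign, cut at about 25% in these data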;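 further: 0% = DMSO with enzyme and 100% = buffer with substrate but no TDP2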
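Assay system: Recombinant human TDP2 | Quantity: 120 nM TDP2 per well | Incubation: 2 h at 37 °C | Signal: Epi absorbance | Evaluation: Percent inhibition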
Rin1 Abl inh – inhibitors of Rin1-Abl protein binding, primary screen, biochemical, TR-FRET. actives 0.4% (n = 360,000). AID 588664, 2011. inhibition, % at 7.35 µM; in the data active means inhibition above about 5%, passing the limit was not always enough
UHRF1 binding – UHRF1 methylated DNA binding inhibitors, primary screen, counter-screen for MBD2 inhibitor project, biochemical, TR-FRET, human UHRF1, single concentration; E3 ubiquitin-protein ligase UHRF1 (Homo sapiens), Q96T88; UHRF1 binding to methylated oligo; inhibition, % at 4.4 µM; actives 0.75% (n = 370,000);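 further: UHRF1 SRA domain binding a hemimethylated CpG hairpin DNA probe; 0% = median of test compound wells and 100% = reference inhibitor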
MBD2 DNA inh – inhibitors of MBD2 binding to methylated DNA, primary screen, biochemical, TR-FRET, DNA-binding domain, human; inhibition, % at 4.4 µM; MBD2 binding to methylated oligonucleotide; actives 0.31% (n = 370,000); Methyl-CpG-binding domain protein 2 (Homo sapiens), Q9UBB5; AID 686964, 2013; in the data active means inhibition above about 13%
Target sequence (Q9UBB5 whole entry, looked up, the tested form may be a part): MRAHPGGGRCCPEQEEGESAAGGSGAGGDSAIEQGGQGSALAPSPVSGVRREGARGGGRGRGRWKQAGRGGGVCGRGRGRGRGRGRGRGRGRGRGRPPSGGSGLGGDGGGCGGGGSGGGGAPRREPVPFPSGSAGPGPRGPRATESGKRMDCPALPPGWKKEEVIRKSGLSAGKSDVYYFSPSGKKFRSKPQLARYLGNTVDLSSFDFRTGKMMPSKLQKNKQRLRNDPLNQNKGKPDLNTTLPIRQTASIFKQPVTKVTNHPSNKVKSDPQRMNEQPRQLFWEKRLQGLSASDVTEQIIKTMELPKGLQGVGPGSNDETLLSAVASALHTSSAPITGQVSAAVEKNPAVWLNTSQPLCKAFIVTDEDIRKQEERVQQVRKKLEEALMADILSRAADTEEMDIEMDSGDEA
UHRF1 ctr MBD2 – UHRF1 methylated DNA binding inhibitors, counter-screen for MBD2 inhibitor project, biochemical, TR-FRET, human UHRF1 | shares compounds with MBD2 DNA inh | UHRF1 binding to methylated oligonucleotide | inhibition, % at 4.4 µM | actives 25% (n = 1,000);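 further: UHRF1 SRA domain binding a labeled hemimethylated CpG hairpin DNA; 0% = vehicle only and 100% = reference inhibitor with vehicle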
MBD2 confirm – inhibitors of MBD2 binding to methylated DNA, confirmation, biochemical, TR-FRET, DNA-binding domain, human | AID 720531, 2013 | inhibition, % at 4.4 µM | shares compounds with MBD2 DNA inh | actives 26% (n = 1,000) | TR-FRET MBD2-DBD binding to methylated oligonucleotide; in the data active means inhibition above about 14%
TDP2 inh conf – human TDP2 enzyme inhibitors, retest, confirmation, biochemical, epi absorbance, recombinant enzyme; actives 22% (n = 1,100); shares compounds with TDP2 absorb; absorbance read-out; inhibition, % at 12.8 µM; AID 743263, 2014; in the data active means inhibition above about 25%;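 further: 0% = vehicle with enzyme and 100% = no enzyme buffer only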
IN multimer up – HIV-1 IN multimer formation enhancers, counter-screen for LEDGF/p75 integration inhibitor project, biochemical, TR-FRET; activation, % at 7.7 µM; shares compounds with LEDGF integ inh; TR-FRET HIV-1 integrase multimerization; AID 1053131, 2014; actives 17% (n = 2,000); in the data active means activation above about 8.9%
TRFRET interf – TR-FRET optical interference artefacts, confirmation, artefact control for LEDGF/p75-dependent integration inhibitor project, biochemical, HIV-1 IN multimerization | 2,000 tested, under 10 active | shares compounds with LEDGF integ inh | inhibition, % at 7.7 µM | AID 1053135, 2014 | TR-FRET optical interference counterscreen;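 active means inhibition above the mean over all tested compounds plus 3 SD, which no compound reached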;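 further: 0% = integrase with antibodies and DMSO and 100% = antibodies without integrase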
LEDGF integ conf – inhibitors of HIV-1 IN-LEDGF/p75 DNA integration, confirmation, biochemical, TR-FRET; shares compounds with LEDGF integ inh; TR-FRET LEDGF/p75-dependent HIV-1 integration; actives 36% (n = 2,000); inhibition, % at 3.7 µM; in the data active means inhibition above about 14%
Active calls of the source: *; / = no result shown. In the library only some 1.9% were active in any assay of this set; here they are far more common. Unless noted, no stated cut-off is given here; in the data, active means inhibition above about 21%; inactive means the rest.

SMILES	LEDGF integ inh	TDP2 absorb	Rin1 Abl inh	UHRF1 binding	MBD2 DNA inh	UHRF1 ctr MBD2	MBD2 confirm	IN multimer up	TRFRET interf	LEDGF integ conf	others
CC1=NN(c2ccccc2)C(=O)C1	31*	66*	12	18	18*	6	1	1	-4	1	TDP2 inh conf=8
CCN1CCN(Cc2c(O)ccc3c2O/C(=C\c2ccccc2)C3=O)CC1	1	-10	0	-19	-4	/	/	/	/	/
c1coc(-c2nc(-c3ccco3)c(-c3ccco3)nc2-c2ccco2)c1	90*	50*	6	95*	67*	42*	20*	8	-30	82*	TDP2 inh conf=3
CCCCNC(=O)C1(C)CCCCN1Cc1ccc2ccccc2c1 (configuration not stated)	-3	0	-3	1	2	/	/	/	/	/
CC(=O)Nc1ccc(NC(=O)CSc2nnc(-c3ccco3)o2)cc1	6	-12	-1	3	0	/	/	/	/	/
Cn1c(NC(=O)c2ccccc2)cc(=O)n(C)c1=O	3	4	1	2	-5	/	/	/	/	/
O=C(NC1C(=O)NNC1c1ccccc1)c1ccccc1 (configuration not stated)	4	15	5	-2	-6	/	/	/	/	/
COc1ccccc1Cc1c(-c2ccc(OC)c(OC)c2)nc2cc(C)c(Br)c(C)n12	18*	33*	/	26*	19*	-1	3	0	1	-7	TDP2 inh conf=2
CCCCNC(=O)/C=C/c1cccs1	-4	-17	3	0	1	/	/	/	/	/
C=CC[C@H]1c2ccccc2[C@H]2N3N=Cc4ccccc4[C@H]3[C@H](CCCC)C(=O)N2N1C(=O)c1ccccc1	-1	3	/	-2	2	/	/	/	/	/
COC(=O)COc1ccc(C2Nc3c(Cl)ccc(C(=O)O)c3C3C=CCC32)cc1 (configuration not stated)	66*	-8	-1	46*	18*	12	4	-1	5	21*
O=C(NCCCc1ccccc1)[C@H](Cc1ccccc1)NC1(C(=O)NCCc2c[nH]c3ccccc23)CCOCC1	3	-2	/	0	2	/	/	/	/	/
C=C(C)C(=O)Nc1cccc(C2=NOC3(C2)C[C@@H](C(N)=O)N(C(=O)C(=C)C)C3)c1 (some centres not stated)	16*	7	-1	74*	35*	73*	42*	17*	-88	30*
Clc1ccc(Nc2ccc(NCc3ccccc3)nn2)cc1	-4	-1	-2	-3	-10	/	/	/	/	/
C[C@@H]1OC(C2CCCCC2)N(C)[C@H]2C[C@H]3c4cc(-c5ccc6c(c5)OCO6)ccc4CCN3C[C@@H]12 (some centres not stated)	0	11	/	-2	4	/	/	/	/	/
COC(=O)[C@]12C[C@H](CC(=O)NCc3ccc(OC)c(OC)c3)C(=O)N(Cc3cccc4ccccc34)C1=C[C@H](C(C)(C)C)O[C@@H]2C	-3	-8	/	-1	1	/	/	/	/	/
N=C1/C(=C/c2coc3ccccc3c2=O)C(=O)N=C2SC(c3ccco3)=NN12	/	/	-2	/	/	/	/	/	/	/
CCC(C(=O)Nc1ccccc1N1CCCC1)c1ccccc1Cl (configuration not stated)	0	5	/	-3	-1	/	/	/	/	/
COC(=O)C1=C(O)/C(=C\c2ccc(CNC(=O)C(=O)Nc3ccc(C)cc3)o2)N=C1C	2	4	3	0	2	/	/	/	/	/
CCSCC1COC(c2cccn2Cc2ccc(C)cc2)=N1 (configuration not stated)	-3	9	-2	-1	2	/	/	/	/	/
COc1ccc2nc(-c3ccco3)c(-c3ccco3)nc2c1	65*	15	2	78*	20*	25*	10	5	-28	50*
Nc1ccc2nc(-c3cccc(-c4nc5ccc(N)cc5[nH]4)c3)[nH]c2c1	16*	-5	-1	26*	14*	4	4	60*	-213	-11
Cc1ccc(/C=C/C(=O)NCc2ccco2)o1	37*	14	/	54*	14*	48*	17*	13*	-66	60*
C=C(C)C(=O)Nc1cccc(C2=NOC3(C2)C[C@H](C(N)=O)N(C(=O)/C=C/C)C3)c1 (some centres not stated)	26*	-21	1	82*	46*	73*	48*	19*	-96	34*
Cc1ccc(NC(=O)CNC(=O)N2CC(=O)Nc3ccccc32)cc1F	0	9	-5	4	2	/	/	/	/	/
O=C(O)COc1ccccc1C=NNC(=O)Cc1cc(=O)[nH][nH]1	-3	-3	/	4	-2	/	/	/	/	/
Cc1c(O)cc2c(c1O)C(=O)CC(c1ccc(O)cc1)O2 (configuration not stated)	22*	-2	8	29*	15*	9	3	37*	-185	39*
C=C(C)C(=O)Nc1cccc(C2=NOC3(C2)C[C@@H](C(N)=O)N(C(=O)C2(C)CC2)C3)c1 (some centres not stated)	36*	1	5	92*	55*	94*	79*	93*	-334	60*
